In ChEMBL document CHEMBL1126196, “Improvements in the minimum binding sequence of C5a: examination of His-67” (J Med Chem, 1992):
pEC50, pKi: −log10 of the molar value. Square brackets hold non-standard residues; d marks the D form. Peptide text beside a SMILES is read from it. * marks the point of attachment. His(τ-Me) = Cn1cnc(C[C@H](N)C(=O)O)c1; His(π-Me) = Cn1cncc1C[C@H](N)C(=O)O; Hydrocinnamoyl = O=C(CCc1ccccc1)*; hPhe = N[C@@H](CCc1ccccc1)C(=O)O; Cha = N[C@@H](CC1CCCCC1)C(=O)O; Phg = N[C@H](C(=O)O)c1ccccc1

Columns and labels:
[1] = molecular target: T1, C5a anaphylatoxin chemotactic receptor 1 (Homo sapiens, UniProt P21730); experiment: Inhibitory activity against [125I]-rC5a binding to C5a anaphylatoxin chemotactic receptor in human polymorphonuclear leukocyte (PMNL) membranes
T1 sequence (P21730 whole entry): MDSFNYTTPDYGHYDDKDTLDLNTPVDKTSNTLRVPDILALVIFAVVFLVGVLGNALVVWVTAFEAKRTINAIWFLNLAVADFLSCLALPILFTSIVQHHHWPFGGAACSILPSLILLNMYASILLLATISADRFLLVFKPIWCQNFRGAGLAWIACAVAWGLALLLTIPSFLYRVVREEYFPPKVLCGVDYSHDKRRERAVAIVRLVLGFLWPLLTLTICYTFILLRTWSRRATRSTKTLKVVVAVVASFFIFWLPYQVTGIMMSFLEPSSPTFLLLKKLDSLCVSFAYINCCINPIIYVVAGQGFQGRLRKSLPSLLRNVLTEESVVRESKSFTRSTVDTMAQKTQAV
Procedure, shortened: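 Competition binding on human PMNL membrane fragments, peptides displacing ¹²⁵I-labelled recombinant C5a. Inhibition binding data converted to apparent dissociation constant (Ki) by the Cheng–Prusoff method.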

[2] = tested on: Cavia porcellus; experiment: In vivo potency by its ability to cause evans blue dye leakage as a marker of increased vascular permeability when injected intradermally in guinea pig; assay type: functional, organism-based
[3] = species on record: Homo sapiens; experiment: In vitro potency against polymorphonuclear leukocyte (PMNL) chemokinesis; assay type: functional
Procedure, shortened: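 PMNL chemokinesis run over half-log concentration steps based on the binding Ki; EC50 obtained by least-squares regression as the concentration giving 50% of that peptide's own maximal response.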

[4] = species on record: Homo sapiens; experiment: In vitro agonist efficacy against polymorphonuclear leukocyte (PMNL) chemokinesis; parameters: concentration or dose not given beside the values
[5] = tested on: Cavia porcellus; experiment: In vivo agonist efficacy by its ability to cause evans blue dye leakage as a marker of increased vascular permeability when injected intradermally in guinea pig; assay type: functional; parameters: concentration or dose not given beside the values
Procedure, shortened: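 Guinea pig, intradermal injection of peptide at a single high concentration; Evans blue dye leakage read as vascular permeability increase, compared with the maximal response to a control rC5a injection included in each test group.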

Row | Compound | pKi [1] | pEC50 [2] | pEC50 [3] | Activity [4] [%] | Activity [5] [%]
1 | CSCC[C@H](NC(=O)[C@H](CC(=O)O)NC(=O)[C@H](CCCCN)NC(=O)[C@@H](N)Cc1cccs1)C(=O)N[C@@H](CCC(N)=O)C(=O)N[C@@H](CC(C)C)C(=O)NCC(=O)N[C@@H](CCCNC(=N)N)C(=O)O | 5.68 | – | – | – | –
2 | CSCC[C@H](NC(=O)[C@H](CC(=O)O)NC(=O)[C@H](CCCCN)NC(=O)[C@@H](N)Cc1cccs1)C(=O)N[C@@H](CCC(N)=O)C(=O)N[C@@H](CC(C)C)C(=O)NCC(=O)N[C@@H](CCCN=C(N)N)C(=O)O [listing 1 of 2 here] | – | > 3.00 | 6.28 | – | –
3 | CSCC[C@H](NC(=O)[C@H](CC(=O)O)NC(=O)[C@H](CCCCN)NC(=O)[C@@H](N)Cc1cccs1)C(=O)N[C@@H](CCC(N)=O)C(=O)N[C@@H](CC(C)C)C(=O)NCC(=O)N[C@@H](CCCN=C(N)N)C(=O)O [listing 2 of 2 here] | – | – | – | 142 | –
4 | CSCC[C@H](NC(=O)[C@H](CC(=O)O)NC(=O)[C@H](CCCCN)NC(=O)[C@H](N)Cc1cccs1)C(=O)N[C@@H](CCC(N)=O)C(=O)N[C@@H](CC(C)C)C(=O)NCC(=O)N[C@@H](CCCN=C(N)N)C(=O)O | – | – | – | – | 85
5 | CSCC[C@H](NC(=O)[C@H](CC(=O)O)NC(=O)[C@H](CCCCN)NC(=O)[C@@H](N)Cc1ccccc1)C(=O)N[C@@H](CCC(N)=O)C(=O)N[C@@H](CC(C)C)C(=O)NCC(=O)N[C@@H](CCCN=C(N)N)C(=O)O | 6.59 | > 3.00 | 6.34 | 132 | 60
6 | CSCC[C@H](NC(=O)[C@H](CC(=O)O)NC(=O)[C@H](CCCCN)NC(=O)[C@H](N)Cc1ccccc1)C(=O)N[C@@H](CCC(N)=O)C(=O)N[C@@H](CC(C)C)C(=O)NCC(=O)N[C@@H](CCCN=C(N)N)C(=O)O | 4.10 | – | 4.10 | 70 | –
7 | CSCC[C@H](NC(=O)[C@H](CC(=O)O)NC(=O)[C@H](CCCCN)NC(=O)[C@@H](N)CC1CCCCC1)C(=O)N[C@@H](CCC(N)=O)C(=O)N[C@@H](CC(C)C)C(=O)NCC(=O)N[C@@H](CCCN=C(N)N)C(=O)O (H-[Cha]KDMQLGR-OH) [listing 1 of 2 here] | – | – | 5.52 | – | –
8 | CSCC[C@H](NC(=O)[C@H](CC(=O)O)NC(=O)[C@H](CCCCN)NC(=O)[C@@H](N)CC1CCCCC1)C(=O)N[C@@H](CCC(N)=O)C(=O)N[C@@H](CC(C)C)C(=O)NCC(=O)N[C@@H](CCCNC(=N)N)C(=O)O (H-[Cha]KDMQLGR-OH) | 4.89 | – | – | – | –
9 | CSCC[C@H](NC(=O)[C@H](CC(=O)O)NC(=O)[C@H](CCCCN)NC(=O)[C@@H](N)CC1CCCCC1)C(=O)N[C@@H](CCC(N)=O)C(=O)N[C@@H](CC(C)C)C(=O)NCC(=O)N[C@@H](CCCN=C(N)N)C(=O)O (H-[Cha]KDMQLGR-OH) [listing 2 of 2 here] | – | – | – | 154 | –
10 | CSCC[C@H](NC(=O)[C@H](CC(=O)O)NC(=O)[C@H](CCCCN)NC(=O)[C@@H](N)Cc1cncn1C)C(=O)N[C@@H](CCC(N)=O)C(=O)N[C@@H](CC(C)C)C(=O)NCC(=O)N[C@@H](CCCN=C(N)N)C(=O)O (H-[His(π-Me)]KDMQLGR-OH) | 3.74 | – | 3.96 | 88 | –
11 | CSCC[C@H](NC(=O)[C@H](CC(=O)O)NC(=O)[C@H](CCCCN)NC(=O)[C@@H](N)Cc1cn(C)cn1)C(=O)N[C@@H](CCC(N)=O)C(=O)N[C@@H](CC(C)C)C(=O)NCC(=O)N[C@@H](CCCNC(=N)N)C(=O)O (H-[His(τ-Me)]KDMQLGR-OH) [listing 1 of 2 here] | 4.24 | – | 4.77 | – | –
12 | CSCC[C@H](NC(=O)[C@H](CC(=O)O)NC(=O)[C@H](CCCCN)NC(=O)[C@@H](N)Cc1cn(C)cn1)C(=O)N[C@@H](CCC(N)=O)C(=O)N[C@@H](CC(C)C)C(=O)NCC(=O)N[C@@H](CCCNC(=N)N)C(=O)O (H-[His(τ-Me)]KDMQLGR-OH) [listing 2 of 2 here] | – | – | – | 90 | –
13 | CSCC[C@H](NC(=O)[C@H](CC(=O)O)NC(=O)[C@H](CCCCN)NC(=O)[C@@H](N)c1ccccc1)C(=O)N[C@@H](CCC(N)=O)C(=O)N[C@@H](CC(C)C)C(=O)NCC(=O)N[C@@H](CCCN=C(N)N)C(=O)O (H-[Phg]KDMQLGR-OH) [listing 1 of 2 here] | 4.51 | – | 5.00 | – | –
14 | CSCC[C@H](NC(=O)[C@H](CC(=O)O)NC(=O)[C@H](CCCCN)NC(=O)[C@@H](N)c1ccccc1)C(=O)N[C@@H](CCC(N)=O)C(=O)N[C@@H](CC(C)C)C(=O)NCC(=O)N[C@@H](CCCN=C(N)N)C(=O)O (H-[Phg]KDMQLGR-OH) [listing 2 of 2 here] | – | – | – | 72 | –
15 | CSCC[C@H](NC(=O)[C@H](CC(=O)O)NC(=O)[C@H](CCCCN)NC(=O)[C@@H](N)CCc1ccccc1)C(=O)N[C@@H](CCC(N)=O)C(=O)N[C@@H](CC(C)C)C(=O)NCC(=O)N[C@@H](CCCN=C(N)N)C(=O)O (H-[hPhe]KDMQLGR-OH) | – | – | 4.82 | 162 | –
16 | CSCC[C@H](NC(=O)[C@H](CC(=O)O)NC(=O)[C@H](CCCCN)NC(=O)[C@@H](N)CCc1ccccc1)C(=O)N[C@@H](CCC(N)=O)C(=O)N[C@@H](CC(C)C)C(=O)NCC(=O)N[C@@H](CCCNC(=N)N)C(=O)O (H-[hPhe]KDMQLGR-OH) | 4.44 | – | – | – | –
17 | CSCC[C@H](NC(=O)[C@H](CC(=O)O)NC(=O)[C@H](CCCCN)NC(=O)CCc1ccccc1)C(=O)N[C@@H](CCC(N)=O)C(=O)N[C@@H](CC(C)C)C(=O)NCC(=O)N[C@@H](CCCN=C(N)N)C(=O)O (Hydrocinnamoyl-KDMQLGR-OH) | – | – | 6.10 | 84 | –
18 | CSCC[C@H](NC(=O)[C@H](CC(=O)O)NC(=O)[C@H](CCCCN)NC(=O)CCc1ccccc1)C(=O)N[C@@H](CCC(N)=O)C(=O)N[C@@H](CC(C)C)C(=O)NCC(=O)N[C@@H](CCCNC(=N)N)C(=O)O (Hydrocinnamoyl-KDMQLGR-OH) | 5.36 | – | – | – | –
19 | Ac-FKDMQLGR-OH [listing 1 of 2 here] | 6.70 | – | 6.36 | – | –
20 | Ac-FKDMQLGR-OH [listing 2 of 2 here] | – | – | – | 76 | –
21 | H-ANISFKDMQLGR-OH | – | > 4.00 | 6.60 | 85 | 69
22 | H-HKDMQLGR-OH | – | – | 3.96 | 129 | –
23 | H-ISFKDMQLGR-OH | – | > 4.00 | 6.14 | 76 | 54
24 | H-LRANISFKDMQLGR-OH | 6.09 | > 3.52 | 5.80 | 133 | 116
